Data taken from ChEMBL document CHEMBL4325821, “Novel cell-penetrating-amyloid peptide conjugates preferentially kill cancer cells” (Medchemcomm, 2018).
Active and inactive are the calls of the source. No cut-off for these calls is given here. Starred links: 1 amine or outer side, 2 acyl side, 3 side chain; linkers in the order of their positions; H or OH if unused. Residues, ends and D or L forms follow the SMILES beside them. *: point of attachment. Piperazinyl(4-RhodamineB) = CCN(CC)c1ccc2c(-c3ccccc3C(=O)N3CCN(*)CC3)c3ccc(=[N+](CC)CC)cc-3oc2c1; Suc = O=C(CCC(=O)[*:2])[*:1]

Key:
HeLa = experiment: Cytotoxicity against human HeLa cells after 24 hrs by MTT assay; type: functional
How it was run: (§1)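 Cells grown at 37 °C with 5% CO2 and treated at about 50–70% confluence in serum-free medium for 24 h. Viability read by MTT and expressed as a percentage of untreated cells. Run in triplicate in at least three independent trials, reported as mean ± standard deviation.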

HT-22 [1] = experiment: Aggregation property of the compound in mouse HT22 cells assessed as intracellular amyloid formation at 15 uM after 1 hr by thioflavin S/DAPI staining based fluorescence microscopic analysis; type: ADME, cell-based; conditions: ht-22, 1 h
How it was run: (§2)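 Cells treated with vehicle or 15 μM peptide for 1 h, fixed in 4% PFA for 20 min, stained with 0.005% (w/v) ThS in water for 10 min, washed three times with absolute ethanol, counterstained with DAPI, and imaged by epifluorescence microscopy.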

MCF-10A = experiment: Cytotoxicity against human MCF10A cells after 24 hrs by MTT assay; type: cell-based
How it was run: (§3)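 Per well of a 48-well plate, 1.5 × 10^4 cells were seeded in medium with 10% FBS and grown for at least 24 h, then treated at about 50–60% confluence for 24 h. MTT was added for the final 3 h at 37 °C in the dark. Formazan was dissolved in DMSO and read at 595 nm, as % of untreated cells. Triplicate wells, at least three independent trials.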

MDA-MB-231 = experiment: Cytotoxicity against human MDA-MB-231 cells after 24 hrs by MTT assay; type: functional; conditions: for EC50: MDA-MB-231, 24 h, read-out: ED50 (the source's name); how it was run: as §3
HT-22 [2] = experiment: Aggregation property of the compound in mouse HT22 cells assessed as intracellular amyloid formation by thioflavin S/DAPI staining based fluorescence microscopic analysis; type: ADME, cell-based; how it was run: as §2
HT-22 [3] = experiment: Cytotoxicity against mouse HT22 cells after 24 hrs in presence of lysosomal protease inhibitor ammonium chloride by MTT assay; type: functional, cell-based
HT-22 [4] = experiment: Cytotoxicity against mouse HT22 cells after 24 hrs in presence of lysosomal protease inhibitor bafilomycin A1 by MTT assay; type: functional, cell-based
HT-22 [5] = experiment: Cytotoxicity against mouse HT22 cells after 24 hrs in presence of lysosomal protease inhibitor leupeptin by MTT assay; type: functional, cell-based
HT-22 [6] = experiment: Induction of cell death in mouse HT22 cells at 7.5 uM after 3 hrs by thioflavin S/DAPI/propidium iodide staining based fluorescence microscopic analysis; type: functional
How it was run: (§4)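 Cells were given vehicle or 7.5 μM peptide for 3 h and stained live with 20 μg mL−1 propidium iodide for 10 min. They were then PBS-washed, fixed in 4% PFA, stained with 0.005% ThS for 10 min, ethanol-washed, counterstained with DAPI and imaged by fluorescence microscopy.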

[7] = Drug localization in cytosol of HEK293 cells assessed as punctate formation after 3 hrs by DAPI staining based fluorescence microscopic analysis; type: ADME, subcellular; conditions: human
How it was run: (§5)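 Rhodamine-labelled peptide (3.5 μM) was given for 3 h at 37 °C. Cells were washed with DMEM and PBS, fixed in 4% PFA for 20 min, nuclei stained with DAPI, and imaged by epifluorescence with 40× air or 60× oil objectives.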

[8] = Drug localization in nucleus of human HeLa cells assessed as punctate formation after 3 hrs by DAPI staining based fluorescence microscopic analysis; type: ADME, subcellular; how it was run: as §5
[9] = Drug localization in nucleus of mouse HT22 cells assessed as punctate formation after 3 hrs by DAPI staining based fluorescence microscopic analysis; type: ADME, subcellular; conditions: ht-22, 3 h; how it was run: as §5
[10] = Drug localization in late endosomes/lysosomes of mouse Rh-Dextran-labelled HT22 cells at 7.5 uM after 2.5 hrs using fluorescent-labelled peptide by confocal microscopic analysis; type: ADME, subcellular, Late endosome/lysosome; conditions: ht-22, 2.5 h
[11] = Drug localization in nucleus of HEK293 cells assessed as punctate formation after 3 hrs by DAPI staining based fluorescence microscopic analysis; type: ADME, subcellular; conditions: human, hek293, 3 h; how it was run: as §5
[12] = Drug localization in cytosol of mouse HT22 cells assessed as punctate formation after 3 hrs by DAPI staining based fluorescence microscopic analysis; type: ADME, subcellular, HT-22; how it was run: as §5
[13] = Drug uptake in mouse HT22 cells at 3.5 uM up to 3 hrs by DAPI staining based fluorescence microscopic analysis; type: ADME, cell-based; conditions: ht-22, 3 h
How it was run: (§6)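 HT-22 cells were incubated with 3.5 μM rhodamine-labelled peptide for 30 min, 3 h, 6 h and 24 h at 37 °C, then fixed in 4% PFA with DAPI nuclear stain. Per-cell fluorescence was taken as integrated density after background correction.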

[14] = Drug localization in cytosol of human HeLa cells assessed as punctate formation after 3 hrs by DAPI staining based fluorescence microscopic analysis; type: ADME, subcellular; how it was run: as §5
[15] = Drug uptake in mouse HT22 cells at 3.5 uM after 6 to 24 hrs by DAPI staining based fluorescence microscopic analysis; type: ADME, cell-based; conditions: ht-22, 3.5 µM; how it was run: as §6
HT-22 [16] = experiment: Induction of endosomal/lysosomal membrane permeabilization in mouse HT22 cells at 15 uM measured after 1 hr by acridine orange dye based fluorescence microscopic analysis; type: functional
HEK293 = experiment: Cytotoxicity against HEK293 cells after 24 hrs by MTT assay; type: cell-based; conditions: human, hek293, 24 h; how it was run: as §1
HT-22 [17] = experiment: Induction of cell death in mouse HT22 cells by thioflavin S/DAPI/propidium iodide staining based fluorescence microscopic analysis; type: functional; how it was run: as §4
[18] = Drug localization in cytosol of mouse Rh-Dextran-labelled HT22 cells at 7.5 uM after 2.5 hrs using fluorescent-labelled peptide by confocal microscopic analysis; type: ADME, subcellular, HT-22

Molecule	Activity (HeLa)	Activity (HT-22 [1])	Activity (MCF-10A)	Activity (HT-22 [3])	Activity (HT-22 [4])	Activity (HT-22 [5])	EC50 (MDA-MB-231) [µM]	other results
Ac-LAVLFL-NH2	Active							
Ac-VQIVKKRRRRRRRRR-NH2	Active	Not Active						
Ac-VQIVYK-NH2	Active	Not Active	Non-Toxic					Activity (MDA-MB-231): inactive
Ac-LAVLFLRRRRRRRRR-NH2			Non-Toxic	Active	Active	Active	20	Activity (HT-22 [2]): Active; EC50 (HeLa; read-out: ED50 (the source's name)): 3 µM; Activity (HT-22 [6]): Active
CC[C@H](C)[C@H](NC(=O)[C@H](CCC(N)=O)NC(=O)[C@@H](NC(=O)CCC(=O)N1CCN(C(=O)c2ccccc2-c2c3ccc(=[N+](CC)CC)cc-3oc3cc(N(CC)CC)ccc23)CC1)C(C)C)C(=O)N[C@H](C(=O)N[C@@H](Cc1ccc(O)cc1)C(=O)N[C@@H](CCCCN)C(=O)N[C@@H](CCCNC(=N)N)C(=O)N[C@@H](CCCNC(=N)N)C(=O)N[C@@H](CCCNC(=N)N)C(=O)N[C@@H](CCCNC(=N)N)C(=O)N[C@@H](CCCNC(=N)N)C(=O)N[C@@H](CCCNC(=N)N)C(=O)N[C@@H](CCCNC(=N)N)C(=O)N[C@@H](CCCNC(=N)N)C(=O)N[C@@H](CCCNC(=N)N)C(N)=O)C(C)C.[Cl-] ({Piperazinyl(4-RhodamineB)-Suc}-VQIVYKRRRRRRRRR-NH2)								Drug uptake [7]: Active; Drug uptake [8]: Active; Drug uptake [9]: Active; Drug uptake [10]: Active; Drug uptake [11]: Active; Drug uptake [12]: Active; Drug uptake [13]: Active; Drug uptake [14]: Active; Drug uptake [15]: Not Active
Ac-VQIVYKRRRRRRRRR-NH2	Active	Active	Non-Toxic	inactive	inactive	inactive	5	Activity (HT-22 [16]): Active; Activity (HEK293): Non-Toxic; Activity (HT-22 [17]): Active; Drug uptake [18]: Active
